From ChEMBL document CHEMBL1212711, “Mechanistic and functional insights into fatty acid activation in Mycobacterium tuberculosis” (Nat Chem Biol, 2009)
Converted amounts (≈) assume the structure as drawn. The source made the active and inactive calls. The rule behind the calls is not given here.

Assays:
[1] = test system: Mycobacterium tuberculosis H37Rv; assay: (§1) Inhibition of Mycobacterium tuberculosis H37Rv FACL28; conditions: TDE = time-dependent effect
Procedure, shortened: (§2)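 Purified enzyme pre-incubated with increasing LAMS concentrations, then activity measured by radio-TLC acyl-adenylation assay. Dose-response data fitted to the Morrison tight-binding equation using enzyme concentration to obtain apparent Ki.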

[2] = test system: Mycobacterium tuberculosis; assay: Antimicrobial activity against Mycobacterium tuberculosis H37Rv assessed as degeneration of lipid layer in cell wall by transmission electron microscopy; assay type: functional, organism-based
[3] = test system: Mycobacterium tuberculosis H37Rv; assay: Binding affinity to Mycobacterium tuberculosis H37Rv FACL28 assessed as noncovalent protein-ligand interaction by mass spectroscopy
Procedure, shortened: (§3)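 Purified enzyme–inhibitor (EI*) complex extracted with ethyl acetate. Released acyl-AMS detected by mass spectrometry to test for non-covalent versus covalent binding.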

[4] = test system: Mycobacterium tuberculosis; assay: Antimicrobial activity against Mycobacterium tuberculosis H37Rv assessed as degeneration of peptidoglycan layer in cell wall by transmission electron microscopy; assay type: functional, organism-based
[5] = test system: Mycobacterium tuberculosis H37Rv; assay: Stabilization of Mycobacterium tuberculosis H37Rv FACL19 assessed as protection against proteolysis
Procedure, shortened: (§4)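 Limited tryptic proteolysis of purified protein in the presence of increasing LAMS concentrations. Protection from fragmentation taken as a sign of binding-induced conformational change.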

[6] = test system: Mycobacterium tuberculosis; assay: Antimicrobial activity against Mycobacterium tuberculosis H37Rv assessed as occurrence of irregular cell shape by transmission electron microscopy; assay type: functional, organism-based
[7] = test system: Mycobacterium tuberculosis H37Rv; assay: (§5) Inhibition of Mycobacterium tuberculosis H37Rv FAAL19; conditions: TDE = time-dependent effect; procedure, shortened: as §2
[8] = test system: Mycobacterium tuberculosis; assay: Antimicrobial activity against Mycobacterium tuberculosis H37Rv assessed decrease in fatty acid biosynthesis by [14C]-acetate incorporation assay; assay type: functional, organism-based
Procedure, shortened: (§6)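 Mid-log H37Rv cultures (10 ml) given 5 μCi ^14C-propionate (methylated lipids) or ^14C-acetate (fatty/mycolic acids) plus various LAMS concentrations. Incubated 16 h at 37°C. Mycolic acids and total extractable lipids then analysed.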

[9] = test system: Mycobacterium tuberculosis H37Rv; assay: Stabilization of Mycobacterium tuberculosis H37Rv FAAL28 assessed as protection against proteolysis; procedure, shortened: as §4
[10] = test system: Mycobacterium tuberculosis; assay: Antimicrobial activity against Mycobacterium tuberculosis H37Rv assessed decrease in SL-1 biosynthesis by [14C]propionate incorporation assay; assay type: functional, organism-based; procedure, shortened: as §6
[11] = test system: Mycobacterium tuberculosis; assay: Antimicrobial activity against Mycobacterium tuberculosis H37Rv assessed decrease in mycolic acid biosynthesis by [14C]-acetate incorporation assay; assay type: functional, organism-based; procedure, shortened: as §6
[12] = test system: Mycobacterium tuberculosis H37Rv; assay: Binding affinity to Mycobacterium tuberculosis H37Rv FAAL19 assessed as noncovalent protein-ligand interaction by mass spectroscopy; procedure, shortened: as §3
[13] = test system: Mycobacterium tuberculosis; assay: Antimicrobial activity against Mycobacterium tuberculosis H37Rv assessed as reduction in appearance of dense granular cytoplasm by transmission electron microscopy; assay type: functional, organism-based
[14] = test system: Mycobacterium tuberculosis; assay: Antimicrobial activity against Mycobacterium tuberculosis H37Rv assessed decrease in PDIM biosynthesis by [14C]propionate incorporation assay; assay type: functional, organism-based; procedure, shortened: as §6
[15] = test system: Mycobacterium tuberculosis; assay: Antimicrobial activity against Mycobacterium tuberculosis H37Rv assessed as concentration required for 100-fold reduction in bacterial CFU; assay type: functional
Procedure, shortened: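 H37Rv culture serially diluted and plated on Middlebrook 7H10 agar with OADC containing various concentrations of the acyl-AMS analogue. Colonies counted after two weeks at 37°C. MIC is the concentration giving a 10^2-fold CFU reduction.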

[16] = test system: Mycobacterium tuberculosis; assay: Antimicrobial activity against Mycobacterium tuberculosis MC2 assessed as concentration required for 100-fold reduction in bacterial CFU; assay type: functional
Procedure, shortened: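 Susceptibility followed by CFU counts on plates containing various inhibitor concentrations. MIC99 is taken as the concentration causing a 10^2 reduction in colony forming units.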

[17] = as §1; procedure, shortened: as §2
[18] = test system: Mycobacterium tuberculosis H37Rv; assay: Activity at Mycobacterium tuberculosis H37Rv FACL19 assessed as acy-CoA formation by radio-TLC assay
[19] = test system: Mycobacterium tuberculosis H37Rv; assay: Activity at Mycobacterium tuberculosis H37Rv FAAL28 assessed as conversion of lauroyl-AMP to lauryl-CoA by radio-TLC assay
[20] = as §5; procedure, shortened: as §2
Rhodococcus sp. = assay: Activity at Rhodococcus sp. FAAL expressed in Escherichia coli assessed as palmitoyl-CoA formation at 1 mM by TLC method
Procedure, shortened: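 Recombinant Rhodococcus ro_4064 protein expressed in E. coli, assayed cell-free with palmitic acid as substrate, with or without 1 mM CoASH. Products separated by TLC and detected by autoradiography.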

CCCCCCCCCCCC(=O)NS(=O)(=O)OC[C@H]1O[C@@H](n2cnc3c(N)ncnc32)[C@H](O)[C@@H]1O
inhibition [1]: tde
Activity [2]: Active
Km [3]: 24 µM
Activity [4]: Active
Activity [5]: Dose-dependent effect
Activity [6]: Active
inhibition [7]: tde
Activity [8]: inactive
Activity [9]: Dose-dependent effect
Activity [10]: Active
Activity [11]: Dose-dependent effect
Activity [12]: Active
Activity [13]: Active
Activity [14]: Active
MIC99 [15]: 100 µM (≈ 52.9 µg/mL)
MIC99 [16]: 215 µM (≈ 114 µg/mL)

CC(C)(COP(=O)(O)OP(=O)(O)OC[C@H]1O[C@@H](n2cnc3c(N)ncnc32)[C@H](O)[C@@H]1OP(=O)(O)O)[C@@H](O)C(=O)NCCC(=O)NCCS [COENZYME_A]
IC50 [17]: 1200 nM
Activity [18]: Active
Activity [19]: inactive
IC50 [20]: 1250 nM
Ki ([20]; read-out: Ki(app)): 4900 nM
Activity (Rhodococcus sp.): inactive
